Active and inactive are the calls of the source.
How the values were obtained:
[1] = test system: Human immunodeficiency virus 1; assay: Antiviral activity against HIV1 at 1 ug/ml; type: functional, organism-based
HCT-116 [2] = assay: Cytotoxicity against human HCT 116 with wild type p53 at 0.009 to 152 uM by MTT assay; type: functional
In short: (§1)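 HCT116 p53+/+ and p53-/- cells grown in McCoy's medium with 2 mM L-glutamine, 1 mM sodium pyruvate, penicillin/streptomycin and 10% FBS at 37 °C, 5% CO2. Seeded at 4 × 10^5 cells/well and left to attach for 24 h. Exposed to 0-78 µg/mL compound for 72 h. MTT added (final 0.25 mg/mL) for 3 h, formazan dissolved in DMSO, A570 read, IC50 by curve fitting.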

HCT-116 [3] = assay: Cytotoxicity against human HCT 116 with null p53 mutant at 0.009 to 152 uM by MTT assay; type: functional; in short: as §1
HCT-116 [4] = assay: Cytotoxicity against human HCT 116 with null p53 mutant at 0.006 to 103 uM by MTT assay; type: functional; in short: as §1
HCT-116 [5] = assay: Cytotoxicity against human HCT 116 with wild type p53 at 0.008 to 124 uM by MTT assay; type: functional; in short: as §1
HCT-116 [6] = assay: Cytotoxicity against human HCT 116 with null p53 mutant p53 at 0.008 to 124 uM by MTT assay; type: functional; in short: as §1
HCT-116 [7] = assay: Cytotoxicity against human HCT 116 with wild type p53 at 0.006 to 103 uM by MTT assay; type: functional; in short: as §1
[8] = test system: Human immunodeficiency virus 1; assay: Antiviral activity against HIV1 at 10 ug/ml; type: functional, organism-based

Measured: Activity

C/C(Cl)=C/C=C/C=C/C=C/C=C/C(O)=C1\C(=O)[C@H](CC(N)=O)N([C@@H]2OC[C@@H](O)[C@H](O)[C@H]2O)C1=O
inactive: [1] | HCT-116 [2] | HCT-116 [3] | HCT-116 [4] | HCT-116 [5] | HCT-116 [6] | HCT-116 [7] | [8]

CO[C@@H]1[C@H](O[C@@H]2CO[C@@H](O[C@@H]3[C@@H](O)[C@H](O)CO[C@H]3N3C(=O)/C(=C(O)/C=C/C=C/C=C/C=C/C=C(/C)Cl)C(=O)[C@@H]3CC(N)=O)[C@@H](O)[C@@H]2O)O[C@H](C)[C@H]1O
inactive: [1] | HCT-116 [2] | HCT-116 [3] | HCT-116 [4] | HCT-116 [5] | HCT-116 [6] | HCT-116 [7] | [8]

C/C(Cl)=C/C=C/C=C/C=C/C=C/C(O)=C1\C(=O)[C@H](CC(N)=O)N([C@@H]2OC[C@@H](O)[C@H](O)[C@H]2O[C@@H]2OC[C@@H](O)[C@@H](O)[C@@H]2O)C1=O
inactive: [1] | HCT-116 [2] | HCT-116 [3] | HCT-116 [4] | HCT-116 [5] | HCT-116 [6] | HCT-116 [7] | [8]
